Measurements as given in ChEMBL document CHEMBL1122140, “Derivatives of the potent angiotensin converting enzyme inhibitor 5(S)-benzamido-4-oxo-6-phenylhexanoyl-L-proline: effect of changes at positions 2 and 5 of the hexanoic acid portion” (J Med Chem, 1982).

Legend:
Rattus norvegicus [1] = test: Base line of mean aortic blood pressure in the conscious Renal hypertensive rat was determined after oral administration of 30 mg/kg; assay type: functional, Artery
Rattus norvegicus [2] = test: Maximum effect on blood pressure in the conscious Renal hypertensive rat after oral administration of 30 mg/kg; assay type: functional
In short: (§1)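 Male CD albino rats were clipped at four weeks old, and hypertension developed over 3–4 weeks. Rats weighed 280–320 g at cannulation and had chronic aortic cannulae implanted 2–4 days before testing. Only rats with mean aortic pressure above 160 mmHg were used. Dosing was oral in 4% gum acacia (2 mL/kg). One-minute running averages were recorded every 30 min and reported as mean ± SEM, two-tailed p < 0.05.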

[3] = target: Angiotensin-converting enzyme (Cavia porcellus); test: Inhibition of guinea pig serum Angiotensin I converting enzyme
Rattus norvegicus [4] = test: Change in mean aortic blood pressure expressed in hours after an oral administration of 30 mg/kg in conscious renal hypertensive rats
Rattus norvegicus [5] = test: Change in mean aortic blood pressure expressed in hours after an oral administration of 3 mg/kg in conscious normotensive rats; assay type: functional, Artery
Rattus norvegicus [6] = test: Inhibition of blood pressure increase produced by iv injection of angiotensin I in conscious normotensive rats at a dose of 30 mg/kg; assay type: functional
Rattus norvegicus [7] = test: Inhibition of blood pressure increase produced by iv injection of angiotensin I in conscious normotensive rats at a dose of 3 mg/kg; assay type: functional
Rattus norvegicus [8] = test: Angiotensin I(AI) response to return to 70% of the pretreatment control response was determined at a dose of 30 mg/kg, po; assay type: functional
Rattus norvegicus [9] = test: Angiotensin I(AI) response to return to 70% of the pretreatment control response was determined at a dose of 3 mg/kg, iv; assay type: functional
Rattus norvegicus [10] = test: Angiotensin I(AI) response to return to 70% of the pretreatment control response was determined at a dose of 3 mg/kg; assay type: functional
Rattus norvegicus [11] = test: Base line of mean aortic blood pressure in the conscious Renal hypertensive rat was determined after oral administration of 3 mg/kg; assay type: functional; conditions: Artery; in short: as §1
Rattus norvegicus [12] = test: Change in mean aortic blood pressure expressed in hours after an oral administration of 3 mg/kg in conscious renal hypertensive rats
Rattus norvegicus [13] = test: Change in mean aortic blood pressure expressed in hours after an oral administration of 30 mg/kg in conscious renal hypertensive rats; remark: listed apart in the source

I50 [3]	SMILES	Mean aortic blood pressure (Rattus norvegicus [1])	Mean aortic blood pressure (Rattus norvegicus [2])	Change (Rattus norvegicus [4])	inhibition in vivo at 30 mg/kg (Rattus norvegicus [6])	inhibition in vivo at 3 mg/kg (Rattus norvegicus [7])	other results
650 nM	CCCCCCCC(=O)N[C@@H](Cc1ccccc1)C(=O)CCC(=O)N1CCCC1C(=O)O (stereo not given in full)	182 mmHg	167 mmHg	-15 mmHg			
47 nM	CCCCCC(=O)N[C@@H](Cc1ccccc1)C(=O)CCC(=O)N1CCCC1C(=O)O (stereo not given in full)	193 mmHg	191 mmHg				Change (Rattus norvegicus [5]): -2 mmHg
29 nM	CCCCOC(=O)NC(Cc1ccccc1)C(=O)CC(C)C(=O)N1CCCC1C(=O)O (stereo not given)	188 mmHg	176 mmHg	-12 mmHg			
210 nM	CCCCOC(=O)NC(Cc1ccccc1)C(=O)CCC(=O)N1CCCC1C(=O)O (stereo not given)	175 mmHg	160 mmHg	-15 mmHg			
	C[C@H](CC(=O)[C@@H](Cc1ccccc1)NC(=O)c1ccccc1)C(=O)N1CCC[C@H]1C(=O)O	188 mmHg	166 mmHg				Change (Rattus norvegicus [5]): -22 mmHg
	C[C@@H](CC(=O)[C@@H](Cc1ccccc1)NC(=O)c1ccccc1)C(=O)N1CCC[C@H]1C(=O)O	183 mmHg	163 mmHg	-20 mmHg			
6500 nM	CCCCCCCCCC(=O)N[C@@H](Cc1ccccc1)C(=O)CCC(=O)N1CCCC1C(=O)O (stereo not given in full)	197 mmHg	176 mmHg				Change (Rattus norvegicus [5]): -21 mmHg
	O=C(N[C@@H](Cc1ccccc1)C(=O)CCC(=O)N1CCC[C@H]1C(=O)O)c1ccccc1	190 mmHg		-12 mmHg	48%	57%	
	C[C@@H](CC(=O)[C@H](Cc1ccccc1)NC(=O)c1ccccc1)C(=O)N1CCC[C@H]1C(=O)O	189 mmHg	173 mmHg	-16 mmHg	71%	74%	AI recovery time (Rattus norvegicus [8]): >180 min; AI recovery time (Rattus norvegicus [9]): 71 min
	C[C@H](CC(=O)[C@H](Cc1ccccc1)NC(=O)c1ccccc1)C(=O)N1CCC[C@H]1C(=O)O	197 mmHg	159 mmHg		100%	100%	AI recovery time (Rattus norvegicus [8]): 143 min; AI recovery time (Rattus norvegicus [10]): 73 min; AI recovery time (Rattus norvegicus [9]): 73 min; Mean aortic blood pressure at 3 mg/kg (Rattus norvegicus [11]): 209 mmHg; Change (Rattus norvegicus [12]): -40 mmHg; Change (Rattus norvegicus [13]): -38 mmHg
	C[C@H](CS)C(=O)N1CCC[C@H]1C(=O)O [CAPTOPRIL]		99 mmHg		69%	95%	
